Tests used:
Format in all cases: functional
UACC-257 = experiment: Growth inhibition of human UACC257 cells at 10 uM after 48 hrs by coulter counting; conditions: UACC-257, 48 h, read-out: GI
How it was run: (§1)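 Single-dose screen in the NCI 60 human tumor cell line panel (nine subpanels). Compounds dissolved in DMSO and diluted in phosphate buffered saline, keeping final DMSO below 1%. Added in duplicate wells to cells at 6 × 10⁴ cells/ml. Controls held PBS and DMSO at matching dilutions. Incubated at 37 °C, humidified, 5% CO₂. Reported as percent growth of treated cells.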

UACC-62 = experiment: Growth inhibition of human UACC62 cells at 10 uM after 48 hrs by coulter counting; conditions: UACC-62, 48 h, read-out: GI; how it was run: as §1
CCRF-CEM = experiment: Growth inhibition of human CCRF-CEM cells at 10 uM after 48 hrs by coulter counting; conditions: read-out: GI
How it was run: (§2)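 Single-dose primary screen across the full NCI 60-cell-line panel. Stocks were made in DMSO and diluted in PBS to a final DMSO below 1%. Cultures at 6 × 10⁴ cells/ml were run in duplicate wells alongside PBS/DMSO vehicle controls at 37 °C in humidified 5% CO₂. Data were expressed as percent growth of treated cells.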

HL-60(TB) = experiment: Growth inhibition of human HL-60(TB) cells at 10 uM after 48 hrs by coulter counting; conditions: HL-60, 48 h, read-out: GI
How it was run: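 Test compound was dissolved in DMSO and diluted in phosphate-buffered saline to a final DMSO level below 1%. Dilutions were plated in duplicate with cell culture at 6 × 10⁴ cells/ml. Vehicle controls held PBS and DMSO at matching dilutions. Incubation was at 37 °C, humidified, under 5% CO₂. Data were reported as percent growth of treated cells.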

K562 = experiment: Growth inhibition of human K562 cells at 10 uM after 48 hrs by coulter counting; conditions: K562, 48 h, read-out: GI; how it was run: as §2
MOLT-4 = experiment: Growth inhibition of human MOLT4 cells at 10 uM after 48 hrs by coulter counting; conditions: MOLT-4, 48 h, read-out: GI; how it was run: as §2
RPMI-8226 = experiment: Growth inhibition of human RPMI8226 cells at 10 uM after 48 hrs by coulter counting; conditions: RPMI-8226, 48 h, read-out: GI; how it was run: as §2
A549 = experiment: Growth inhibition of human A549 cells at 10 uM after 48 hrs by coulter counting; conditions: A549, 48 h, read-out: GI; how it was run: as §2
EKVX = experiment: Growth inhibition of human EKVX cells at 10 uM after 48 hrs by coulter counting; conditions: read-out: GI; how it was run: as §2
HOP-62 = experiment: Growth inhibition of human HOP62 cells at 10 uM after 48 hrs by coulter counting; conditions: HOP-62, 48 h, read-out: GI; how it was run: as §2
NCI-H226 = experiment: Growth inhibition of human NCI-H226 cells at 10 uM after 48 hrs by coulter counting; conditions: NCI-H226, 48 h, read-out: GI; how it was run: as §2
NCI-H23 = experiment: Growth inhibition of human NCI-H23 cells at 10 uM after 48 hrs by coulter counting; conditions: NCI-H23, 48 h, read-out: GI; how it was run: as §2
[1] = Growth inhibition of human NCI-322M cells at 10 uM after 48 hrs by coulter counting; conditions: read-out: GI; how it was run: as §2
NCI-H460 = experiment: Growth inhibition of human NCI-H460 cells at 10 uM after 48 hrs by coulter counting; conditions: NCI-H460, 48 h, read-out: GI; how it was run: as §2
NCI-H522 = experiment: Growth inhibition of human NCI-H522 cells at 10 uM after 48 hrs by coulter counting; conditions: NCI-H522, 48 h, read-out: GI; how it was run: as §2
HCT-116 = experiment: Growth inhibition of human HCT116 cells at 10 uM after 48 hrs by coulter counting; conditions: HCT-116, 48 h, read-out: GI; how it was run: as §2
HCC 2998 = experiment: Growth inhibition of human HCC2998 cells at 10 uM after 48 hrs by coulter counting; conditions: HCC 2998, 48 h, read-out: GI; how it was run: as §2
HT-29 = experiment: Growth inhibition of human HT-29 cells at 10 uM after 48 hrs by coulter counting; conditions: HT-29, 48 h, read-out: GI; how it was run: as §2
KM12 = experiment: Growth inhibition of human KM12 cells at 10 uM after 48 hrs by coulter counting; conditions: KM12, 48 h, read-out: GI; how it was run: as §2
SF-268 = experiment: Growth inhibition of human SF268 cells at 10 uM after 48 hrs by coulter counting; conditions: SF-268, 48 h, read-out: GI; how it was run: as §2
SF-295 = experiment: Growth inhibition of human SF295 cells at 10 uM after 48 hrs by coulter counting; conditions: SF-295, 48 h, read-out: GI; how it was run: as §2
SNB-19 = experiment: Growth inhibition of human SNB19 cells at 10 uM after 48 hrs by coulter counting; conditions: SNB-19, 48 h, read-out: GI; how it was run: as §2
SNB-75 = experiment: Growth inhibition of human SNB75 cells at 10 uM after 48 hrs by coulter counting; conditions: SNB-75, 48 h, read-out: GI; how it was run: as §2
U-251 = experiment: Growth inhibition of human U251 cells at 10 uM after 48 hrs by coulter counting; conditions: U-251, 48 h, read-out: GI; how it was run: as §1
LOX IMVI = experiment: Growth inhibition of human LOXIMVI cells at 10 uM after 48 hrs by coulter counting; conditions: read-out: GI; how it was run: as §2
M14 = experiment: Growth inhibition of human M14 cells at 10 uM after 48 hrs by coulter counting; conditions: M14, 48 h, read-out: GI; how it was run: as §2
MDA-MB-435 = experiment: Growth inhibition of human MDA-MB-435 cells at 10 uM after 48 hrs by coulter counting; conditions: MDA-MB-435, 48 h, read-out: GI; how it was run: as §2
SK-MEL-2 = experiment: Growth inhibition of human SK-MEL-2 cells at 10 uM after 48 hrs by coulter counting; conditions: SK-MEL-2, 48 h, read-out: GI; how it was run: as §2
SK-MEL-28 = experiment: Growth inhibition of human SK-MEL-28 cells at 10 uM after 48 hrs by coulter counting; conditions: SK-MEL-28, 48 h, read-out: GI; how it was run: as §2
SK-MEL-5 = experiment: Growth inhibition of human SK-MEL-5 cells at 10 uM after 48 hrs by coulter counting; conditions: SK-MEL-5, 48 h, read-out: GI; how it was run: as §2
IGROV-1 = experiment: Growth inhibition of human IGROV1 cells at 10 uM after 48 hrs by coulter counting; conditions: IGROV-1, 48 h, read-out: GI; how it was run: as §2
OVCAR-4 = experiment: Growth inhibition of human OVCAR4 cells at 10 uM after 48 hrs by coulter counting; conditions: OVCAR-4, 48 h, read-out: GI; how it was run: as §2
NCI/ADR-RES = experiment: Growth inhibition of human NCI/ADR-RES cells at 10 uM after 48 hrs by coulter counting; conditions: read-out: GI; how it was run: as §2
A498 = experiment: Growth inhibition of human A498 cells at 10 uM after 48 hrs by coulter counting; conditions: A498, 48 h, read-out: GI; how it was run: as §2
ACHN = experiment: Growth inhibition of human ACHN cells at 10 uM after 48 hrs by coulter counting; conditions: read-out: GI; how it was run: as §2
CAKI-1 = experiment: Growth inhibition of human Caki1 cells at 10 uM after 48 hrs by coulter counting; conditions: CAKI-1, 48 h, read-out: GI; how it was run: as §2
UO-31 = experiment: Growth inhibition of human UO31 cells at 10 uM after 48 hrs by coulter counting; conditions: UO-31, 48 h, read-out: GI; how it was run: as §1
DU-145 = experiment: Growth inhibition of human DU145 cells at 10 uM after 48 hrs by coulter counting; conditions: DU-145, 48 h, read-out: GI; how it was run: as §2
MCF7 = experiment: Growth inhibition of human MCF7 cells at 10 uM after 48 hrs by coulter counting; conditions: MCF7, 48 h, read-out: GI; how it was run: as §2
BT-549 = experiment: Growth inhibition of human BT549 cells at 10 uM after 48 hrs by coulter counting; conditions: BT-549, 48 h, read-out: GI; how it was run: as §2
T47D = experiment: Growth inhibition of human T47D cells at 10 uM after 48 hrs by coulter counting; conditions: read-out: GI; how it was run: as §1

Measured: inhibition of growth at 10 µM

CC1=CSC2=NC3=C(CCC/C3=C\c3cccs3)C(c3cccs3)N12 (stereo unspecified)
16.6%: SNB-75
14.3%: A498
24.5%: UO-31
> 10%: UACC-257 | UACC-62 | CCRF-CEM | K562 | MOLT-4 | RPMI-8226 | A549 | EKVX | NCI-H226 | NCI-H23 | [1] | NCI-H460 | NCI-H522 | HCT-116 | HCC 2998 | HT-29 | KM12 | SF-268 | SF-295 | SNB-19 | U-251 | LOX IMVI | M14 | MDA-MB-435 | SK-MEL-2 | SK-MEL-28 | SK-MEL-5 | IGROV-1 | OVCAR-4 | NCI/ADR-RES | ACHN | CAKI-1 | DU-145 | MCF7 | BT-549 | T47D
11.3%: HOP-62
11.4%: HL-60(TB)

Source: ChEMBL document CHEMBL1926614, “Substituted thiazoles V. synthesis and antitumor activity of novel thiazolo[2,3-b]quinazoline and pyrido[4,3-d]thiazolo[3,2-a]pyrimidine analogues” (2012)
